Experimental data published in ChEMBL document CHEMBL4229333, “Effects of rigidity on the selectivity of protein kinase inhibitors” (Eur J Med Chem, 2018).

How the values were obtained:
[1] = target: Fibroblast growth factor receptor 4 (Homo sapiens) (UniProt P22455); assay: Inhibition of FGFR4 (unknown origin) at 1 uM by mobility shift microfluidics platform based assay relative to control
[2] = target: Inhibitor of nuclear factor kappa-B kinase subunit epsilon (Homo sapiens) (UniProt Q14164); assay: Inhibition of IKK-epsilon (unknown origin) at 1 uM by mobility shift microfluidics platform based assay relative to control
[3] = target: Aurora kinase C (Homo sapiens) (UniProt Q9UQB9); assay: Inhibition of AURORA-C (unknown origin) at 1 uM by mobility shift microfluidics platform based assay relative to control
[4] = target: PAS domain-containing serine/threonine-protein kinase (Homo sapiens) (UniProt Q96RG2); assay: Inhibition of PASK (unknown origin) at 1 uM by mobility shift microfluidics platform based assay relative to control
[5] = Apparent permeability from basolateral to apical side in human Caco2 cells in absence of P-gp inhibitor by LC-MS/MS analysis; assay type: ADME, cell-based; conditions: Caco-2
In short: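 Caco-2 monolayer permeability, measured apical-to-basolateral and basolateral-to-apical. Compound concentrations were quantified by LC-MS/MS, and apparent permeability coefficients (Papp, cm/s) were calculated from them.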

[6] = target: Ribosomal protein S6 kinase alpha-3 (Homo sapiens) (UniProt P51812); assay: Inhibition of RSK2 (unknown origin) at 1 uM by mobility shift microfluidics platform based assay relative to control
[7] = target: Serine/threonine-protein kinase BRSK2 (Homo sapiens) (UniProt Q8IWQ3); assay: Inhibition of BRSK2 (unknown origin) at 1 uM by mobility shift microfluidics platform based assay relative to control
[8] = target: Serine/threonine-protein kinase DCLK2 (Homo sapiens) (UniProt Q8N568); assay: Inhibition of DCAMKL2 (unknown origin) at 1 uM by mobility shift microfluidics platform based assay relative to control
Sequence of Serine/threonine-protein kinase DCLK2 (Homo sapiens) (Q8N568 whole entry): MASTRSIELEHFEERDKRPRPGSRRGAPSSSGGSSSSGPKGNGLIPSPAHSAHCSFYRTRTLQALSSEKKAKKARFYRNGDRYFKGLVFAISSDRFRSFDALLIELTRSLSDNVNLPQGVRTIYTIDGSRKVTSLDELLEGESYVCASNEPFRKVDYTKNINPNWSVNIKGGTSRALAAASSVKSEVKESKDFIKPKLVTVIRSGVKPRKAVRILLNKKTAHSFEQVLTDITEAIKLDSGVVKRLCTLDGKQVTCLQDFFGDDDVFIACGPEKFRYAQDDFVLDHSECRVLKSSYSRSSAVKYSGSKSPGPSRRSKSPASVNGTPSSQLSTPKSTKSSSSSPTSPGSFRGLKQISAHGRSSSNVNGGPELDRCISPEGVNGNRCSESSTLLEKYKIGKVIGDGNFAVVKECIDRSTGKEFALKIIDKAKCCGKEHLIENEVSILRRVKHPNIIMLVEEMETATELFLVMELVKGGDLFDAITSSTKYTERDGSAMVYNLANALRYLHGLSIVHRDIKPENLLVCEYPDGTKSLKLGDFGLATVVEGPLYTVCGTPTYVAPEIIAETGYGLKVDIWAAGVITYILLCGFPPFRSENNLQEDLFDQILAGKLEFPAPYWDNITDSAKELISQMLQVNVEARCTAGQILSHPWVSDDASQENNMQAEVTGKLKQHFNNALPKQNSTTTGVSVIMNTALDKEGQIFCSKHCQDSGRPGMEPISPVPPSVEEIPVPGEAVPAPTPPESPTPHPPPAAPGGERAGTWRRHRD

[9] = target: MAP kinase-activated protein kinase 3 (Homo sapiens) (UniProt Q16644); assay: Inhibition of MAPKAPK3 (unknown origin) at 1 uM by mobility shift microfluidics platform based assay relative to control
[10] = target: Calcium/calmodulin-dependent protein kinase type II subunit delta (Homo sapiens) (UniProt Q13557); assay: Inhibition of CAMK2D (unknown origin) at 1 uM by mobility shift microfluidics platform based assay relative to control
[11] = target: Ribosomal protein S6 kinase alpha-6 (Homo sapiens) (UniProt Q9UK32); assay: Inhibition of RSK4 (unknown origin) at 1 uM by mobility shift microfluidics platform based assay relative to control
[12] = target: Ephrin type-B receptor 3 (Homo sapiens) (UniProt P54753); assay: Inhibition of EPH-B3 (unknown origin) at 1 uM by mobility shift microfluidics platform based assay relative to control
[13] = target: Vascular endothelial growth factor receptor 3 (Homo sapiens) (UniProt P35916); assay: Inhibition of FLT4 (unknown origin) at 1 uM by mobility shift microfluidics platform based assay relative to control
[14] = target: Casein kinase I isoform gamma-2 (Homo sapiens) (UniProt P78368); assay: Inhibition of CK1-gamma2 (unknown origin) at 1 uM by mobility shift microfluidics platform based assay relative to control
[15] = target: Protein-tyrosine kinase 2-beta (Homo sapiens) (UniProt Q14289); assay: Inhibition of PYK2 (unknown origin) at 1 uM by mobility shift microfluidics platform based assay relative to control
Sequence of Protein-tyrosine kinase 2-beta (Homo sapiens) (Q14289 whole entry, looked up): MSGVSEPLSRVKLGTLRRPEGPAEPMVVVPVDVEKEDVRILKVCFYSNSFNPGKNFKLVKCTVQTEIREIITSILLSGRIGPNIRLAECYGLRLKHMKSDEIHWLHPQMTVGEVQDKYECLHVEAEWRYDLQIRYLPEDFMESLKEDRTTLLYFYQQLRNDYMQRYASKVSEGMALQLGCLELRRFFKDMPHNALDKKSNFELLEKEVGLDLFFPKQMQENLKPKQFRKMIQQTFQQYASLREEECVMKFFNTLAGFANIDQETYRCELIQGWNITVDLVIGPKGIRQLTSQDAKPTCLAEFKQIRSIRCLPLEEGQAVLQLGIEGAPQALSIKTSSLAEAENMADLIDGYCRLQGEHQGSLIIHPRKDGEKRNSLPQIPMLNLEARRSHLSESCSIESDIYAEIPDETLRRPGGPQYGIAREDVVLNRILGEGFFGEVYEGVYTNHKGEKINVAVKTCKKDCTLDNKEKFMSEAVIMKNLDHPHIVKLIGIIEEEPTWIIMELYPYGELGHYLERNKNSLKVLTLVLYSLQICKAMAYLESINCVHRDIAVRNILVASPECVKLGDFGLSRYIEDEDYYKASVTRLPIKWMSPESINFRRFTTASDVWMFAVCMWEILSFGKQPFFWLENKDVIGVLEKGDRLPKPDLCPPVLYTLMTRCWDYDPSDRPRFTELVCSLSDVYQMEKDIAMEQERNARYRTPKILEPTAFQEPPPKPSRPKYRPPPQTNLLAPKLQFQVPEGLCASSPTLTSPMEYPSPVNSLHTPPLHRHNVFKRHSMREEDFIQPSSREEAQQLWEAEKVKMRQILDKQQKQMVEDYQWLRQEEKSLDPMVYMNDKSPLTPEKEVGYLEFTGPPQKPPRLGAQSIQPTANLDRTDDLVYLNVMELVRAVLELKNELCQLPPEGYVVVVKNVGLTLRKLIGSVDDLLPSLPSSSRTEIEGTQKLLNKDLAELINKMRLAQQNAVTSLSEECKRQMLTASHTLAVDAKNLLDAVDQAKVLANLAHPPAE

[16] = target: Serine/threonine-protein kinase N1 (Homo sapiens) (UniProt Q16512); assay: Inhibition of PKN1 (unknown origin) at 1 uM by mobility shift microfluidics platform based assay relative to control
[17] = target: Ephrin type-A receptor 1 (Homo sapiens) (UniProt P21709); assay: Inhibition of EPH-A1 (unknown origin) at 1 uM by mobility shift microfluidics platform based assay relative to control
[18] = target: Non-receptor tyrosine-protein kinase TYK2 (Homo sapiens) (UniProt P29597); assay: Inhibition of TYK2 (unknown origin) at 1 uM by mobility shift microfluidics platform based assay relative to control
[19] = target: Serine/threonine-protein kinase Chk1 (Homo sapiens) (UniProt O14757); assay: Inhibition of CHEK1 (unknown origin) at 1 uM by mobility shift microfluidics platform based assay relative to control
[20] = target: BDNF/NT-3 growth factors receptor (Homo sapiens) (UniProt Q16620); assay: Inhibition of TRKB (unknown origin) at 1 uM by mobility shift microfluidics platform based assay relative to control
[21] = target: Calcium/calmodulin-dependent protein kinase type II subunit beta (Homo sapiens) (UniProt Q13554); assay: Inhibition of CAMK2B (unknown origin) at 1 uM by mobility shift microfluidics platform based assay relative to control
[22] = target: Tyrosine-protein kinase JAK3 (Homo sapiens) (UniProt P52333); assay: Inhibition of JAK3 (unknown origin) at 1 uM by mobility shift microfluidics platform based assay relative to control
Sequence of Tyrosine-protein kinase JAK3 (Homo sapiens) (P52333 whole entry): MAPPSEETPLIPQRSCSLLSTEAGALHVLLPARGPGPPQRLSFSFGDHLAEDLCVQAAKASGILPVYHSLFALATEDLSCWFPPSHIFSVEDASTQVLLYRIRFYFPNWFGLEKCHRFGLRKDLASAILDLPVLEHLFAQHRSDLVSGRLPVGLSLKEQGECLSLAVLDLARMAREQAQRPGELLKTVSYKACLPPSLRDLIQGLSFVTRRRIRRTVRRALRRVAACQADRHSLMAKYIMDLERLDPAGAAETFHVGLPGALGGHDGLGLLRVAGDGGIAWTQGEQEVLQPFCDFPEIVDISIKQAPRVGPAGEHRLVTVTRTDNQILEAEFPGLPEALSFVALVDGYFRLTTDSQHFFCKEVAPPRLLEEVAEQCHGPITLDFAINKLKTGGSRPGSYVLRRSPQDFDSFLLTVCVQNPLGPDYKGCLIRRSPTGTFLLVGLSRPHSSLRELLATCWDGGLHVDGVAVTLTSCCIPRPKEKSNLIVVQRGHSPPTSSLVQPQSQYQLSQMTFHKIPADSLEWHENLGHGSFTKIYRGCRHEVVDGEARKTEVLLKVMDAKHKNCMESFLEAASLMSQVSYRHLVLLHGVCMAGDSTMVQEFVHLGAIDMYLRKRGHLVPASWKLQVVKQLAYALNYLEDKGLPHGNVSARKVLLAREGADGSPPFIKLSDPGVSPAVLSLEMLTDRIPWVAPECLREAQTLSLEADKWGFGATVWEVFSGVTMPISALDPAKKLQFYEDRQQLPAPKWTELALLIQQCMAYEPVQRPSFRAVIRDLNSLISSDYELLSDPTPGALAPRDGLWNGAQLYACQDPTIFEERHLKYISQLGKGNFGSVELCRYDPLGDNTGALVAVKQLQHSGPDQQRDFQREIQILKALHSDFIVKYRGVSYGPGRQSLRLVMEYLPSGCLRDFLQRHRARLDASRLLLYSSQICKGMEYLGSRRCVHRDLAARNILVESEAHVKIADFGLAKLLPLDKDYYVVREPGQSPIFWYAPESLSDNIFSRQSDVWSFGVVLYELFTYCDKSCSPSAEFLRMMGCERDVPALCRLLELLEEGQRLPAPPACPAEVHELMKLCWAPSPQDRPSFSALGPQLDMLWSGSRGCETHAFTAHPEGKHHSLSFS

[23] = target: Serine/threonine-protein kinase D1 (Homo sapiens) (UniProt Q15139); assay: Inhibition of PRKD1 (unknown origin) at 1 uM by mobility shift microfluidics platform based assay relative to control
[24] = target: SRSF protein kinase 3 (Homo sapiens) (UniProt Q9UPE1); assay: Inhibition of MSSK1 (unknown origin) at 1 uM by mobility shift microfluidics platform based assay relative to control
Homo sapiens = species on record: Homo sapiens; assay: Inhibition of CDK6/Cyclin D (unknown origin) at 1 uM by mobility shift microfluidics platform based assay relative to control
[25] = target: cGMP-dependent protein kinase 2 (Homo sapiens) (UniProt Q13237); assay: Inhibition of PRKG2 (unknown origin) at 1 uM by mobility shift microfluidics platform based assay relative to control
Sequence of cGMP-dependent protein kinase 2 (Homo sapiens) (Q13237 whole entry): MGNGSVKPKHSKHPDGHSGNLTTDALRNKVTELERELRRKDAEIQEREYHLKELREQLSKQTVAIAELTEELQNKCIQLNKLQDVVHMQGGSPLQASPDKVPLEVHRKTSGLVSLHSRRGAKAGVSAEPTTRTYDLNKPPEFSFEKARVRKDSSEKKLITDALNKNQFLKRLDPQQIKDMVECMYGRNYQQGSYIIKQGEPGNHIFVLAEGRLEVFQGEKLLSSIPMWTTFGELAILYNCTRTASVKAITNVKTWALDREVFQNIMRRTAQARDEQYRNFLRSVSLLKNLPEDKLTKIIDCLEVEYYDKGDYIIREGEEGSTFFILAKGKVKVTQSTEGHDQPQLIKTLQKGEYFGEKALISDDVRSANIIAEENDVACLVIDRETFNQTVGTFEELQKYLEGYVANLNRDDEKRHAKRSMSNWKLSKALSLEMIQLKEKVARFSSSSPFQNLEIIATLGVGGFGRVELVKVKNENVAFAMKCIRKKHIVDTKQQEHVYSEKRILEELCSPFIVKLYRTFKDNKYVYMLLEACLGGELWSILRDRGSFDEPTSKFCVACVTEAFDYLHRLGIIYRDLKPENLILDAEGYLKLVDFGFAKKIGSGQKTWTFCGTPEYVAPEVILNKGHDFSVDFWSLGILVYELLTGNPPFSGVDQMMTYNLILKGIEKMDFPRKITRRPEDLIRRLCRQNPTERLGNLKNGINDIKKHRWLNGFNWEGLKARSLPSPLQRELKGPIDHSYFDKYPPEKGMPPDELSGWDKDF

[26] = target: Calcium/calmodulin-dependent protein kinase type 1 (Homo sapiens) (UniProt Q14012); assay: Inhibition of CAMK1A (unknown origin) at 1 uM by mobility shift microfluidics platform based assay relative to control
Sequence of Calcium/calmodulin-dependent protein kinase type 1 (Homo sapiens) (Q14012 whole entry, looked up): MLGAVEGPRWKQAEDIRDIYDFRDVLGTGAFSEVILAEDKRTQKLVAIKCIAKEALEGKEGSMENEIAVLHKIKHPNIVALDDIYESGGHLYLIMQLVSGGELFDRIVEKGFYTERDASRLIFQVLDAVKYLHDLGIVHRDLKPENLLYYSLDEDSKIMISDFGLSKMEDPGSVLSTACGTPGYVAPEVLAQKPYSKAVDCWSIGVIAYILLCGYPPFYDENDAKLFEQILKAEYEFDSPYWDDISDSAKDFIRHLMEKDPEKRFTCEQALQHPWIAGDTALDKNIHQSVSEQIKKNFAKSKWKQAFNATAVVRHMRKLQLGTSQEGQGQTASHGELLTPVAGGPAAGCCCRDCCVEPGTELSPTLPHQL

[27] = target: Tyrosine-protein kinase Tec (Homo sapiens) (UniProt P42680); assay: Inhibition of TEC (unknown origin) at 1 uM by mobility shift microfluidics platform based assay relative to control
[28] = target: Cytoplasmic tyrosine-protein kinase BMX (Homo sapiens) (UniProt P51813); assay: Inhibition of BMX (unknown origin) at 1 uM by mobility shift microfluidics platform based assay relative to control
[29] = target: Ribosomal protein S6 kinase beta-2 (Homo sapiens) (UniProt Q9UBS0); assay: Inhibition of P70S6K2 (unknown origin) at 1 uM by mobility shift microfluidics platform based assay relative to control
[30] = target: Serine/threonine-protein kinase MARK1 (Homo sapiens) (UniProt Q9P0L2); assay: Inhibition of MARK1 (unknown origin) at 1 uM by mobility shift microfluidics platform based assay relative to control
[31] = target: Protein NDRG1 (Homo sapiens) (UniProt Q92597); assay: Inhibition of NDRG1 (unknown origin) at 1 uM by mobility shift microfluidics platform based assay relative to control
[32] = target: Serine/threonine-protein kinase 16 (Homo sapiens) (UniProt O75716); assay: Inhibition of STK16 (unknown origin) at 1 uM by mobility shift microfluidics platform based assay relative to control

Sequence of Fibroblast growth factor receptor 4 (Homo sapiens) (P22455 22-802 limits assumed): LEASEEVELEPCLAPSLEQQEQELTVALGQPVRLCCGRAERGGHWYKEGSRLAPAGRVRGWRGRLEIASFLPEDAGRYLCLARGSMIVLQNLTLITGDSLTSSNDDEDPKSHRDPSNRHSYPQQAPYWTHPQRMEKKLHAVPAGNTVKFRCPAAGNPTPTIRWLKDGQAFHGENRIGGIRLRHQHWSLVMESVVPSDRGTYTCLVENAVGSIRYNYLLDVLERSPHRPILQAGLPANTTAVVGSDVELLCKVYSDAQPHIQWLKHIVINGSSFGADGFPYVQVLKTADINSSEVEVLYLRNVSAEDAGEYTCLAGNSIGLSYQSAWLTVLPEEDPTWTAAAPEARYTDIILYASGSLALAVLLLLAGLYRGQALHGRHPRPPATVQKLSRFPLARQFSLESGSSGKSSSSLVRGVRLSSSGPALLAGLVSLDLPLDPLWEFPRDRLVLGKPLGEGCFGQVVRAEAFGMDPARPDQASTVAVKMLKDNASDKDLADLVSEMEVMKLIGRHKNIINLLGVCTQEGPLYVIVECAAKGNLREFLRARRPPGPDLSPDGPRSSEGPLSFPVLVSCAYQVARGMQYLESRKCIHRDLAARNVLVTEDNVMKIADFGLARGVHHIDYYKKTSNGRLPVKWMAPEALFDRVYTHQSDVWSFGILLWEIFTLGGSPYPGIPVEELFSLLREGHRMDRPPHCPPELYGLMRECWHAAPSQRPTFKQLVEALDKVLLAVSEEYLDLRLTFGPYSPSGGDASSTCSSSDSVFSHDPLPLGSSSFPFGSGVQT

Row | inhibition [1] [%] | inhibition [2] [%] | inhibition [3] [%] | inhibition [4] [%] | Papp B→A [5] [×10⁻⁶ cm/s] | inhibition [6] [%] | inhibition [7] [%] | inhibition [8] [%] | inhibition [9] [%] | inhibition [10] [%] | inhibition [11] [%] | inhibition [12] [%] | inhibition [13] [%] | inhibition [14] [%] | inhibition [15] [%] | inhibition [16] [%] | inhibition [17] [%] | inhibition [18] [%] | inhibition [19] [%] | inhibition [20] [%] | SMILES | other results
1 | 89 | 17 | 33 | -4 | 1 | 0 | -3 | 0 | 13 | -1 | 2 | 98 | 99 | 1 | 74 | -2 | 97 | 31 | -1 | 43 | CC(C)n1nc(C#Cc2cccc(NC(=O)c3cccc(C(F)(F)F)c3)c2)c2c(N)ncnc21 | inhibition [21]: 1%; inhibition [22]: 30%; inhibition [23]: 4%; inhibition [24]: 9%; inhibition (Homo sapiens): -1%; inhibition [25]: 24%; inhibition [26]: 2%; inhibition [27]: 40%; inhibition [28]: 98%; inhibition [29]: 5%; inhibition [30]: 1%; inhibition [31]: -3%; inhibition [32]: 8%
2 | 62 | 8 | -2 | 1 | 2.6 | 0 | 0 | -1 | 3 | 0 | 0 | 86 | 97 | 2 | 1 | 6 | 46 | 2 | -1 | 13 | CC(C)n1nc(C#Cc2cccc3cc(-c4cccc(C(F)(F)F)c4)ncc23)c2c(N)ncnc21 | inhibition [21]: 5%; inhibition [22]: 10%; inhibition [23]: 3%; inhibition [24]: 0%; inhibition (Homo sapiens): 0%; inhibition [25]: 9%; inhibition [26]: 1%; inhibition [27]: 2%; inhibition [28]: 36%; inhibition [29]: 3%; inhibition [30]: -2%; inhibition [31]: 6%; inhibition [32]: 2%
